Laboratory results published in ChEMBL document CHEMBL4052782, “Neuropathic pain-alleviating effects of pyrazole-conjugated arylsulfonamides as 5-HT6 receptor antagonists” (Bioorg Med Chem Lett, 2017).
Calls of active or inactive are those of the source. No cut-off for these calls is given here.

Columns and labels:
[1] = target: T1, 5-hydroxytryptamine receptor 6 (Homo sapiens, UniProt P50406); assay: Inhibition of ligand binding to human 5-HT6R at 10 uM relative to control
[2] = target: T1, 5-hydroxytryptamine receptor 6; assay: Antagonist activity at human 5-HT6R expressed in human HeLa cells assessed as inhibition of 5-HT-induced cAMP levels pre-treated for 10 mins before 30 mins stimulation with 5-HT by D2-dye based HTRF assay; assay type: functional, cell-based
Procedure, shortened: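 HeLa cells stably expressing human 5-HT6 receptor, kept at 37°C in 5% CO2/95% air, suspended in PBS with 2 mM IBMX. Compound pretreatment 10 min, then 100 nM 5-HT stimulation 30 min. d2-labelled cAMP and cryptate-labelled anti-cAMP antibody added, 1 h at room temperature. Fluorescence read at 314 nm excitation, 668 and 620 nm emission.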

Rattus norvegicus [3] = assay: Antineuropathic pain activity in rat spinal nerve ligation model assessed as effect on mechanical allodynia by measuring frequency of paw withdrawal at 100 mg/kg, po measured up to 3 hrs; assay type: functional, organism-based
Procedure, shortened: (§1)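 Rats with spinal nerve ligation neuropathic injury, dosed orally at 100 mg/kg (n = 3–6 per group). Allodynia tested before injury, before dosing (post-injury day 14), and 1, 3 and 5 h after dosing. Values compared with pre-administration values by paired t-test, P < 0.05.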

CYP2D6 = CYP2D6 (Homo sapiens, UniProt P10635); assay: Inhibition of recombinant human CYP2D6 expressed in baculosomes assessed as remaining activity at 10 uM preincubated for 10 mins followed by Vivid substrate addition in presence of NADP+ by fluorescence assay relative to […]; assay type: ADME; settings: probe Vivid substrate, read-out: Activity
Procedure, shortened: (§2)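 Remaining percent CYP activity measured at 10 µM test concentration. Values are means ± SD of triplicate experiments.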

CYP3A4 = CYP3A4 (Homo sapiens, UniProt P08684); assay: Inhibition of recombinant human CYP3A4 expressed in baculosomes assessed as remaining activity at 10 uM preincubated for 10 mins followed by Vivid CYP450 substrate addition in presence of NADP+ by fluorescence assay relative to ketoconazole; assay type: ADME; settings: probe Vivid CYP450 substrate, read-out: Activity; procedure, shortened: as §2
Rattus norvegicus [4] = assay: Antineuropathic pain activity in rat spinal nerve ligation model assessed as effect on cold allodynia by measuring paw withdrawal response at 100 mg/kg, po measured up to 5 hrs; assay type: functional, organism-based; procedure, shortened: as §1
[5] = target: Voltage-gated inwardly rectifying potassium channel KCNH2 (Homo sapiens, UniProt Q12809); assay: Inhibition of human ERG expressed in CHOK1 cells by patch clamp method
CYP2C9 = CYP2C9 (Homo sapiens, UniProt P08684); assay: Inhibition of recombinant human CYP2C9 expressed in baculosomes assessed as remaining activity at 10 uM preincubated for 10 mins followed by Vivid CYP450 substrate addition in presence of NADP+ by fluorescence assay relative to miconazole; assay type: ADME; settings: probe Vivid CYP450 substrate, read-out: Activity; procedure, shortened: as §2
Rattus norvegicus [6] = assay: Poteny index, ratio of gabapentin to test compound antineuropathic pain activity in rat spinal nerve ligation model assessed as effect on mechanical allodynia by measuring frequency of paw withdrawal at 100 mg/kg, po; assay type: functional

T1 sequence (P50406 whole entry): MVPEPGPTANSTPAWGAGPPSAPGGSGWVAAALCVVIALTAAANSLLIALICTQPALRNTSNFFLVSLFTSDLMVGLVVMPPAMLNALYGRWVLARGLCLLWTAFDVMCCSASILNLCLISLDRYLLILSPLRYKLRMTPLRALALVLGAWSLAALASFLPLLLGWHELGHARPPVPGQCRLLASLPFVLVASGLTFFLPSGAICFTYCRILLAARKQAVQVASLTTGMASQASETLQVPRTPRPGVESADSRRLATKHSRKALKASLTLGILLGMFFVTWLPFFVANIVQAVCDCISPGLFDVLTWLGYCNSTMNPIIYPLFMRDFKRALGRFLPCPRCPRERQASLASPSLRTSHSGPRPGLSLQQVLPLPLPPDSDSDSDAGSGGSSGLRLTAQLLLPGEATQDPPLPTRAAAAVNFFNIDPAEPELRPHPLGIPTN
Sequence of CYP3A4 (P08684 whole entry): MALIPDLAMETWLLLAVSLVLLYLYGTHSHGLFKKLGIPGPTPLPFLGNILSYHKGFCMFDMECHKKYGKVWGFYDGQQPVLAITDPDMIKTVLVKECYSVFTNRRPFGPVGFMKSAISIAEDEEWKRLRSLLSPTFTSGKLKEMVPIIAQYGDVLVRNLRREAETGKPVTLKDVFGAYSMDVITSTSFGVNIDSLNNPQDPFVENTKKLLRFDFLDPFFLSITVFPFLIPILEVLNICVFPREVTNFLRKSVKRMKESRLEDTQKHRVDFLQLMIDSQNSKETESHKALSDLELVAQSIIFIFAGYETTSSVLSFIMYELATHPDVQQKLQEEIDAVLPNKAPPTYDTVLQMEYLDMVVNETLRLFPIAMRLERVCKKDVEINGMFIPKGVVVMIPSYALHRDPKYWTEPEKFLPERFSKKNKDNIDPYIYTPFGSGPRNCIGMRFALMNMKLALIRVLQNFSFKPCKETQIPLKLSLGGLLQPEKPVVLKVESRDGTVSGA
Sequence of CYP2D6 (P10635 whole entry): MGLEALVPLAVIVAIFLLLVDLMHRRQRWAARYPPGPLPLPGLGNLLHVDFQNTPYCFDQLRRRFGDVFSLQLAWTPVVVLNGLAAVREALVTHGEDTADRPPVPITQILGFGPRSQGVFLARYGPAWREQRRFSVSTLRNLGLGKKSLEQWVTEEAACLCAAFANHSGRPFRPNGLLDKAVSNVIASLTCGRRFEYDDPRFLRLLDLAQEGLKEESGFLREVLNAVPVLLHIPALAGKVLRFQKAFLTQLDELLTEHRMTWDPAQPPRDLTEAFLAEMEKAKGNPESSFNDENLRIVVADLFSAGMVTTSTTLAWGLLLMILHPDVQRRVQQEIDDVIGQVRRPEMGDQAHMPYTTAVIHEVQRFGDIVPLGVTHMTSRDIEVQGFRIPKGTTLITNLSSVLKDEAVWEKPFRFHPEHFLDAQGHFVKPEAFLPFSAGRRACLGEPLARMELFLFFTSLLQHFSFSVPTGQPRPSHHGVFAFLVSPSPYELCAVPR
Sequence of Voltage-gated inwardly rectifying potassium channel KCNH2 (Q12809 whole entry): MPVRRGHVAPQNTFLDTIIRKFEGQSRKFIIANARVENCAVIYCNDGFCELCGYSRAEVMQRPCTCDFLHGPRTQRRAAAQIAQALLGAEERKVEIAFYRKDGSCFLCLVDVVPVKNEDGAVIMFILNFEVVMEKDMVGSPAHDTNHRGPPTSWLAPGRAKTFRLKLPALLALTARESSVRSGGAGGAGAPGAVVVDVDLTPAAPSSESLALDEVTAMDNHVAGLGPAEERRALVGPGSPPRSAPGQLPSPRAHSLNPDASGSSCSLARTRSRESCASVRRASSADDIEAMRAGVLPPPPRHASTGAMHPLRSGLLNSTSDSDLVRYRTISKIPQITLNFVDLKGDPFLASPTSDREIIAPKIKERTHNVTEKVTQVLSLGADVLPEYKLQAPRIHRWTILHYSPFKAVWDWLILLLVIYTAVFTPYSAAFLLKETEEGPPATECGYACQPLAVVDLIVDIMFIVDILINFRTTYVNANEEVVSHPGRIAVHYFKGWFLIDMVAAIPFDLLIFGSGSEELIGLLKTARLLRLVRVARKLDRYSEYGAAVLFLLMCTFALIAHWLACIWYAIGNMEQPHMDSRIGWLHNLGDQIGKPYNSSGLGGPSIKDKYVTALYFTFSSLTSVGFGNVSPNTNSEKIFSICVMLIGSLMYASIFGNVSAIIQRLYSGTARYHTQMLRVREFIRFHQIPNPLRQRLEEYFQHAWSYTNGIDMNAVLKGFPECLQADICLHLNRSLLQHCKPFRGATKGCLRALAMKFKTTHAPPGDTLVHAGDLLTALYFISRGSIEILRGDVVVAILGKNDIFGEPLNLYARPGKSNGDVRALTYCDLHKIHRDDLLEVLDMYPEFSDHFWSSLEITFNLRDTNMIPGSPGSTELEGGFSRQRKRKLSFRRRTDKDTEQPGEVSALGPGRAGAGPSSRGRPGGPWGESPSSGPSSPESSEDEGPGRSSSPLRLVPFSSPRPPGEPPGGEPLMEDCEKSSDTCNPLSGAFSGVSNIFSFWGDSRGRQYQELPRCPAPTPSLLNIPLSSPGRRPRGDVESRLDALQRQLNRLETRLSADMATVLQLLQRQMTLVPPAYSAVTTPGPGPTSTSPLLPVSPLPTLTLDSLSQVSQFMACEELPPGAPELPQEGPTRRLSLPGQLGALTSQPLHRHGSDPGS
Sequence of CYP2C9 (P08684 whole entry): as the sequence (P08684 whole entry) above

Compound | inhibition [1] | IC50 [2] | further results
CC(C)Cc1cc(CNS(=O)(=O)c2cccc(F)c2)nn1-c1ccccc1 | 19.5% |  | 
CC(C)Cc1cc(CNS(=O)(=O)c2cccc3ccccc23)nn1-c1ccccc1 | 77.7% | 2.43 µM | 
CC(C)Cc1cc(CNS(=O)(=O)c2cccc(Cl)c2)nn1-c1ccccc1 | 40.8% | 10.9 µM | 
NCC1(CC(=O)O)CCCCC1 |  |  | Activity (Rattus norvegicus [3]): Active
CC(C)Cc1cc(CNS(=O)(=O)c2cccc3cccnc23)nn1-c1ccccc1 | 106% | 1.42 µM | activity at 10 µM (CYP2D6): 119%; activity at 10 µM (CYP3A4): 52.2%; Activity (Rattus norvegicus [3]): Active; Activity (Rattus norvegicus [4]): inactive
CC(C)Cc1cc(CNS(=O)(=O)c2ccc(C(C)(C)C)cc2)nn1-c1ccccc1 | 51.1% | 8.78 µM | 
CC(C)Cc1cc(CNS(=O)(=O)c2c(Cl)cccc2Cl)nn1-c1ccccc1 | 59.4% | 5.65 µM | 
O=C1c2[nH]nc(NS(=O)(=O)c3ccc4ccccc4c3)c2CCN1CC1CCNCC1 | 94.1% | 0.31 µM | 
Cc1c(Cl)cccc1S(=O)(=O)NCc1cc(CC(C)C)n(-c2ccccc2)n1 | 72.3% | 4.01 µM | 
CC(C)Cc1cc(CNS(=O)(=O)Cc2cccc3ccccc23)nn1-c1ccc(F)cc1 | 36.1% |  | 
CC(C)Cc1cc(CNS(=O)(=O)c2ccccc2)nn1-c1ccccc1 | 11.3% |  | 
CC(C)Cc1cc(CNS(=O)(=O)c2ccc3ccccc3c2)nn1-c1ccccc1 | 67.8% | 3.3 µM | 
CC(C)Cc1cc(CNS(=O)(=O)Cc2cccc3ccccc23)nn1-c1ccccc1 | 28.7% |  | 
CC(C)Cc1cc(CNS(=O)(=O)c2cccc3cccnc23)nn1-c1ccc(F)cc1 | 93.4% | 1.78 µM | IC50 [5]: 1.6 µM; activity at 10 µM (CYP2C9): 3.87%; activity at 10 µM (CYP2D6): 64.8%; Ratio (Rattus norvegicus [6]): 60; activity at 10 µM (CYP3A4): 34.5%; Activity (Rattus norvegicus [3]): Active; Activity (Rattus norvegicus [4]): inactive
